# Laboratory results as given in ChEMBL document CHEMBL1156940, “Modified cap group suberoylanilide hydroxamic acid histone deacetylase inhibitor derivatives reveal improved selective antileukemic activity” (J Med Chem, 2010).
# The source made the active and inactive calls. No cut-off for these calls is given here.
# Key:
# [1] = test system: SK-BR-3; assay: Antiproliferative activity against human SK-BR-3 cells after 48 hrs by cell titer-glo assay; type: functional, cell-based; settings: SK-BR-3, 48 h
# [2] = test system: HT-29; assay: Antiproliferative activity against human HT-29 cells after 48 hrs by cell titer-glo assay; type: functional, cell-based; settings: HT-29, 48 h
# [3] = test system: U-937; assay: Antiproliferative activity against human U937 cells after 48 hrs by cell titer-glo assay; type: functional, cell-based; settings: U-937, 48 h
# Outline: (§1)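 Cells kept in RPMI-1640 with 10% FBS at 37 °C, 5% CO2. 10^4 suspension cells were plated immediately before dosing. Compounds were added at 0.1–100 µM, final 1% DMSO, with DMSO vehicle control, and incubated 48 h. CellTiter-Glo luminescence was read. EC50 is the dose reducing luminescence to 50% of untreated cultures.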
# [4] = test system: Jurkat; assay: Antiproliferative activity against human Jurkat JA16 cells after 48 hrs by cell titer-glo assay; type: functional, cell-based
# [5] = test system: HL-60; assay: Antiproliferative activity against human HL60 cells after 48 hrs by cell titer-glo assay; type: functional, cell-based; settings: HL-60, 48 h
# [6] = test system: K562; assay: Antiproliferative activity against human K562 cells after 48 hrs by cell titer-glo assay; type: functional, cell-based; settings: K562, 48 h; outline: as §1
# [7] = Therapeutic ratio, EC50 for human PBMC to EC50 for human 937 cells; settings: human PBMC versus human 937 cells
# [8] = target: Histone deacetylase 1 (Homo sapiens) (UniProt Q13547); assay: Inhibition of recombinant FLAG-tagged HDAC1 assessed as [3H]acetic acid release preincubated for 30 mins measured after 2 hrs by scintillation counting
# Outline: (§2)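 FLAG-tagged HDAC1 or HDAC6 was immunopurified from stably expressing cell lines and washed in HDAC buffer (10 mM Tris-HCl pH 8.0, 10 mM NaCl, 10% glycerol). Enzyme was preincubated with inhibitor (1 µM) for 30 min at 4 °C, then given 20 000 cpm [3H]peracetylated H4 peptide for 2 h at 37 °C. The reaction was stopped with acetic acid/HCl, extracted into ethyl acetate, and released [3H]acetate counted by scintillation.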
# [9] = target: T1, Protein deacetylase HDAC6 (Homo sapiens) (UniProt Q9UBN7); assay: Inhibition of recombinant FLAG-tagged HDAC6 assessed as [3H]acetic acid release preincubated for 30 mins measured after 2 hrs by scintillation counting; outline: as §2
# T1 sequence (whole entry): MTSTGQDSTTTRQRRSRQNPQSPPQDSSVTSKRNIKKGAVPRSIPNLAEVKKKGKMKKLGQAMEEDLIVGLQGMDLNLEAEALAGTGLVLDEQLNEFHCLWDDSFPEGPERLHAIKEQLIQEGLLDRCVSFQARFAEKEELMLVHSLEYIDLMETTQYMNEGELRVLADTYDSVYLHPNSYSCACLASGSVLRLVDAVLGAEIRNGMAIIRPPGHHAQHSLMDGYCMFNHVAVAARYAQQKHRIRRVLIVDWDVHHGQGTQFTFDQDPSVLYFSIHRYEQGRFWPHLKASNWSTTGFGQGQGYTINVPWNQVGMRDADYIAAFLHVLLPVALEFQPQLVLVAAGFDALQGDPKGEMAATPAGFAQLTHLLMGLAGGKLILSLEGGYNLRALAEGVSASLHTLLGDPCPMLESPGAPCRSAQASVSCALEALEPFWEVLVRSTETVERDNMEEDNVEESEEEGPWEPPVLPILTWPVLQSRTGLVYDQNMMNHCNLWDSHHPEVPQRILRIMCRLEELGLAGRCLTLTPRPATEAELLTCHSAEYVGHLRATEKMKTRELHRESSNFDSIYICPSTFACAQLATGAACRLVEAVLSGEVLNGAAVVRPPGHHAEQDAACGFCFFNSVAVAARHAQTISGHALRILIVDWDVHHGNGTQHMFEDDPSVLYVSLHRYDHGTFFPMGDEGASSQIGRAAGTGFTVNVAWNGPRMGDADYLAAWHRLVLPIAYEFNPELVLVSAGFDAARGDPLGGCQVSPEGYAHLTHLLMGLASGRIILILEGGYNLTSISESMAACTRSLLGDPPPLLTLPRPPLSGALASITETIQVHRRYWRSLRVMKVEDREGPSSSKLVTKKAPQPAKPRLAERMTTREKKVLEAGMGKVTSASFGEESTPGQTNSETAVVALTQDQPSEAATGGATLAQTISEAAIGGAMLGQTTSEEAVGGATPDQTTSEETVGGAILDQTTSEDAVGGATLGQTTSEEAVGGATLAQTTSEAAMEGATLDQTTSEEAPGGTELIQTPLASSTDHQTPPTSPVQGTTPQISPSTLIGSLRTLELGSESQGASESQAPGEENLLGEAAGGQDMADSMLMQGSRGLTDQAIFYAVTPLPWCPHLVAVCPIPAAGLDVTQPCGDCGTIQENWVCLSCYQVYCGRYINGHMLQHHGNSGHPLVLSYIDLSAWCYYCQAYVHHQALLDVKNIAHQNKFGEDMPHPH
# [10] = test system: Mus musculus; assay: Toxicity in FVB mouse assessed as mortality at 50 mg/kg, po administered 5 times per week for 2 weeks; type: organism-based; design: dose 50 mg/kg, route oral; settings: in vivo, 336 h
# Outline: (§3)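 8-week-old Fvb mice, SPF-housed in ventilated cages with acidified water, randomly assigned (n = 3 per group) to compound or solvent-only vehicle. Dosing was by oral gavage five times weekly for 2 weeks. Survival was monitored with body weight and blood counts during dosing, and deaths were also recorded during the month after treatment stopped.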
# [11] = test system: Mus musculus; assay: Toxicity in FVB mouse assessed as mortality at 50 mg/kg, po administered 5 times per week for 2 weeks measured up to 1 month; type: organism-based; design: dose 50 mg/kg, route oral; settings: in vivo, 336 h; outline: as §3
# [12] = test system: Mus musculus; assay: Toxicity in FVB mouse assessed as effect on number of platelets at 50 mg/kg, po administered 5 times per week for 2 weeks measured during test (reference value: 454 +/- 93 10^3/mm^3); type: organism-based; design: dose 50 mg/kg, route oral; settings: in vivo, 336 h
# Outline: (§4)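 8-week-old FVB mice were housed specific-pathogen-free and randomly assigned, n = 3 per group. They received 50 mg/kg compound or vehicle alone by oral gavage, five times weekly for 2 weeks. Body weight and survival were monitored. Differential blood counts came from nonlethal retro-orbital bleeds before study (J-5), during study (J5) and at end point (J12). Values are means ± spread for n = 3.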
# [13] = test system: Mus musculus; assay: Toxicity in FVB mouse assessed as effect on number of platelets at 50 mg/kg, po administered 5 times per week for 2 weeks (reference value: 514 +/- 42.8 10^3/mm^3); type: organism-based; design: dose 50 mg/kg, route oral; settings: in vivo, 336 h; outline: as §4
# [14] = test system: Mus musculus; assay: Toxicity in FVB mouse assessed as effect on mean platelet volume at 50 mg/kg, po administered 5 times per week for 2 weeks measured during test (reference value: 8.4 +/- 0.5 microm^3); type: organism-based; design: dose 50 mg/kg, route oral; settings: in vivo, 336 h; outline: as §4
# [15] = test system: Mus musculus; assay: Toxicity in FVB mouse assessed as effect on mean platelet volume at 50 mg/kg, po administered 5 times per week for 2 weeks (reference value: 8.8 +/- 0.1 microm^3); type: organism-based; design: dose 50 mg/kg, route oral; settings: in vivo, 336 h; outline: as §4
# [16] = test system: Mus musculus; assay: Toxicity in FVB mouse assessed as effect on number of RBC at 50 mg/kg, po administered 5 times per week for 2 weeks measured during test (reference value: 8.1 +/- 0.2 10^6/mm^3); type: organism-based; design: dose 50 mg/kg, route oral; settings: in vivo, 336 h; outline: as §4
# [17] = test system: Mus musculus; assay: Toxicity in FVB mouse assessed as effect on number of RBC at 50 mg/kg, po administered 5 times per week for 2 weeks (reference value: 7.7 +/- 0.1 10^6/mm^3); type: organism-based; design: dose 50 mg/kg, route oral; settings: in vivo, 336 h; outline: as §4
# [18] = test system: Mus musculus; assay: Toxicity in FVB mouse assessed as effect on mean cell volume of red cells at 50 mg/kg, po administered 5 times per week for 2 weeks measured during test (reference value: 43.7 +/- 0.4 microm^3); type: organism-based; design: dose 50 mg/kg, route oral; settings: in vivo, 336 h; outline: as §4
# [19] = test system: Mus musculus; assay: Toxicity in FVB mouse assessed as effect on number of WBC at 50 mg/kg, po administered 5 times per week for 2 weeks measured during test (reference value: 9.1 +/- 0.2 10^3/mm^3); type: organism-based; design: dose 50 mg/kg, route oral; settings: in vivo, 336 h; outline: as §4
# [20] = test system: Mus musculus; assay: Toxicity in FVB mouse assessed as effect on number of WBC at 50 mg/kg, po administered 5 times per week for 2 weeks (reference value: 9.1 +/- 0.2 10^3/mm^3); type: organism-based; design: dose 50 mg/kg, route oral; settings: in vivo, 336 h; outline: as §4
# [21] = test system: Mus musculus; assay: Toxicity in FVB mouse assessed as effect on hematocrit at 50 mg/kg, po administered 5 times per week for 2 weeks measured during test; type: organism-based; design: dose 50 mg/kg, route oral; settings: in vivo, 336 h; outline: as §4
# [22] = test system: Mus musculus; assay: Toxicity in FVB mouse assessed as effect on hematocrit at 50 mg/kg, po administered 5 times per week for 2 weeks; type: organism-based; design: dose 50 mg/kg, route oral; settings: in vivo, 336 h; outline: as §4
# [23] = test system: Mus musculus; assay: Toxicity in FVB mouse assessed as effect on body weight at 50 mg/kg, po administered 5 times per week for 2 weeks measured during test; type: organism-based; design: dose 50 mg/kg, route oral; settings: in vivo, 336 h; outline: as §4
# [24] = test system: Mus musculus; assay: Toxicity in FVB mouse assessed as effect on body weight at 50 mg/kg, po administered 5 times per week for 2 weeks; type: organism-based; design: dose 50 mg/kg, route oral; settings: in vivo, 336 h; outline: as §4
# [25] = test system: Mus musculus; assay: Toxicity in FVB mouse assessed as effect on mean cell volume of red cells at 50 mg/kg, po administered 5 times per week for 2 weeks (reference value: 43.9 +/- 0.5 microm^3); settings: in vivo, 336 h
# Histone deacetylase 1 (Homo sapiens), sequence (Q13547 whole entry): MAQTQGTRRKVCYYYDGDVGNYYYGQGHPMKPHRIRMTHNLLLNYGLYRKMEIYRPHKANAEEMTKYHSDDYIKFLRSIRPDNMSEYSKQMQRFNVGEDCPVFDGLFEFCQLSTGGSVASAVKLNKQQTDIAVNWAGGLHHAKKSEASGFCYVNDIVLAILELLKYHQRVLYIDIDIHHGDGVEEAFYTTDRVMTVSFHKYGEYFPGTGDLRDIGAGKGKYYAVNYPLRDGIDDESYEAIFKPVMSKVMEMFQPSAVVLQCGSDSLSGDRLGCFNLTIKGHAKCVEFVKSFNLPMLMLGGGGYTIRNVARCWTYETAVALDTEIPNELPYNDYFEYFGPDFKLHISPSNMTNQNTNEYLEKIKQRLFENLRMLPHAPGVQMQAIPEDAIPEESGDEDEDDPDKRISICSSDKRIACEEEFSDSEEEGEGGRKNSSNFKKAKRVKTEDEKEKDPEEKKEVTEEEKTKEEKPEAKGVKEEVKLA
Structure (SMILES),EC50 [1],EC50 [2],EC50 [3],EC50 [4],EC50 [5],EC50 [6],Activity [8],Activity [9],further results
O=C(CCCCCCC(=O)Nc1cc2ccc3cccc4ccc(c1)c2c34)NO,1200 nM,1400 nM,300 nM,180 nM,350 nM,800 nM,Active,Active,selectivity ratio [7]: 15
N#Cc1ccc(NC(=O)CCCCCCC(=O)NO)cc1,8800 nM,42000 nM,7000 nM,–,–,–,–,–,–
CN(C)c1ccc(NC(=O)CCCCCCC(=O)NO)cc1,4200 nM,3150 nM,1700 nM,–,–,–,Active,Active,–
O=C(CCCCCCC(=O)Nc1cccc(C(F)(F)F)c1)NO,26000 nM,6400 nM,1200 nM,–,–,–,–,–,–
O=C(CCCCCCC(=O)NO)NO [SUBEROHYDROXAMIC ACID],27000 nM,32000 nM,23000 nM,–,–,–,–,–,–
O=C(CCCCCCC(=O)Nc1ccccc1Br)NO,17500 nM,17000 nM,6800 nM,–,–,–,–,–,–
O=C(CCCCCCC(=O)Nc1cccc(F)c1)NO,1900 nM,1400 nM,500 nM,640 nM,1250 nM,2400 nM,Active,Active,–
Nc1ccc(NC(=O)CCCCCCC(=O)NO)cc1,8500 nM,18000 nM,6400 nM,–,–,–,–,–,–
O=C(CCCCCCC(=O)Nc1ccccc1-c1ccccc1)NO,73500 nM,27000 nM,14000 nM,–,–,–,–,–,–
O=C(CCCCCCC(=O)Nc1ccc([N+](=O)[O-])cc1)NO,58000 nM,76000 nM,22000 nM,–,–,–,–,–,–
O=C(CCCCCCC(=O)Nc1cccc2cccnc12)NO,> 100000 nM,> 100000 nM,26000 nM,–,–,–,–,–,–
O=C(O)CCCCCCC(=O)NO,> 100000 nM,> 100000 nM,> 100000 nM,> 100000 nM,> 100000 nM,> 100000 nM,–,–,–
O=C(CCCCCCC(=O)Nc1[nH]c(=O)ncc1F)NO,40500 nM,63000 nM,26500 nM,16000 nM,18000 nM,> 100000 nM,–,–,–
O=C(CCCCCCC(=O)Nc1ccc(F)cc1)NO,3000 nM,4200 nM,1800 nM,–,–,–,Active,Active,–
O=C(CCCCCCC(=O)Nc1ccccc1)NO [VORINOSTAT],–,–,820 nM,–,–,2200 nM,–,–,Activity [10]: Non-toxic; Activity [11]: Non-toxic; Activity [12]: 617 10^3/mm3; Activity [13]: 538 10^3/mm3; Activity [14]: 7.7 um3; Activity [15]: 8.4 um3; Activity [16]: 8.3 10^6/mm3; Activity [17]: 7.6 10^6/mm3; Activity [18]: 44.1 um3; Activity [19]: 5.9 10^3/mm3; Activity [20]: 8.3 10^3/mm3; Activity [21]: 36.5%; Activity [22]: 33.7%; Activity [23]: 94.9%; Activity [24]: 96.2%; Activity [25]: 44.5 um3
O=C(CCCCCCC(=O)Nc1cccc(Cl)c1)NO,2000 nM,1000 nM,350 nM,580 nM,2100 nM,3500 nM,Active,Active,–
O=C(CCCCCCC(=O)Nc1ccc(Cl)cc1)NO,2300 nM,2100 nM,550 nM,770 nM,1870 nM,3300 nM,Active,Active,–
O=C(CCCCCCC(=O)Nc1ccc(O)cc1)NO,11000 nM,15000 nM,6400 nM,–,–,–,–,–,–
O=C(CCCCCCC(=O)Nc1ccc2c(c1)Cc1ccccc1-2)NO,4000 nM,2500 nM,600 nM,430 nM,1130 nM,3500 nM,Active,Active,–
O=C(CCCCCCC(=O)Nc1ccc2ccccc2c1)NO,1800 nM,850 nM,350 nM,400 nM,1160 nM,3000 nM,Active,Active,–
O=C(CCCCCCC(=O)Nc1ccc(C(F)(F)F)cc1)NO,2200 nM,1400 nM,450 nM,530 nM,1540 nM,2100 nM,Active,Active,–
